In ChEMBL document CHEMBL2169882, “Exploration of novel 3-substituted azetidine derivatives as triple reuptake inhibitors” (J Med Chem, 2012):
Calls of active or inactive are those of the source. The calls are words filed in the database; no cut-off is given here.

Columns and labels:
[1] = target: T1, Sodium-dependent dopamine transporter (Homo sapiens, UniProt Q01959); details: HEK293, at 0.1 µM
[2] = target: T2, Sodium-dependent serotonin transporter (Homo sapiens, UniProt P31645); details: HEK293, at 0.1 µM
Target sequence in this assay (P31645 whole entry, looked up): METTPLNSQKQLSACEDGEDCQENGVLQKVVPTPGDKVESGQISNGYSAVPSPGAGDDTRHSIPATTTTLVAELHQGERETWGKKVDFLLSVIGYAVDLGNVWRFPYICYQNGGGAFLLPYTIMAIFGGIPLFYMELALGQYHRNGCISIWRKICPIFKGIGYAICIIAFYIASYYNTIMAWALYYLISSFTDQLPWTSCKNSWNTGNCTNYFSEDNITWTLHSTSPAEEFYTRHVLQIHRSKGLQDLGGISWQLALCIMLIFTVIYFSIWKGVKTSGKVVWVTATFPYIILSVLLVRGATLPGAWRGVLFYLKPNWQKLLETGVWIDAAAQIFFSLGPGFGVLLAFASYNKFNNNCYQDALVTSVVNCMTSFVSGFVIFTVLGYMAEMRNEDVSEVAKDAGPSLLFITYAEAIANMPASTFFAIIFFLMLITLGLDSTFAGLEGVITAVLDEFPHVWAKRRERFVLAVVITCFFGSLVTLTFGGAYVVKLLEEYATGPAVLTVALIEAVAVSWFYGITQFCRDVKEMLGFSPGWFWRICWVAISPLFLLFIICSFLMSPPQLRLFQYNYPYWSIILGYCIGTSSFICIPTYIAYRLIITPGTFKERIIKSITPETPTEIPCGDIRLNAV

[3] = target: T3, Sodium-dependent noradrenaline transporter (Homo sapiens, UniProt P23975); details: HEK293, at 0.1 µM
Mus musculus [4] = experiment: Antidepressant activity in ICR mouse assessed as reduction in immobility time at 10 mg/kg, iv after 0.5 hrs by forced swimming test; type: functional, organism-based; set-up: dose 10 mg/kg
Procedure, shortened: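 ICR mice; forced swimming test following Porsolt's method. Intravenous dosing 0.5 h before the test at 2.5, 5.0 and 10.0 mg/kg. Read-out was immobility time, compared with vehicle-treated mice.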

[5] = target: T2, Sodium-dependent serotonin transporter; type: cell-based, HEK293
Target sequence in this assay (P31645 whole entry): as the sequence (P31645 whole entry, looked up) above

[6] = target: T1, Sodium-dependent dopamine transporter; type: cell-based, HEK293
[7] = target: T3, Sodium-dependent noradrenaline transporter; type: cell-based, HEK293
CYP2D6 = CYP2D6 (Homo sapiens, UniProt P10635); experiment: Inhibition of human recombinant CYP2D6 at 10 uM after 5 mins by fluorescence assay
Procedure, shortened: (§1)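 Single-point screen at 10 μM against human CYP2D6 or CYP3A4, using a VIVID CYP enzyme kit. Results were expressed as percentage inhibition.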

CYP3A4 = CYP3A4 (Homo sapiens, UniProt P08684); experiment: Inhibition of human recombinant CYP3A4 at 10 uM after 5 mins by fluorescence assay
Procedure, shortened: as §1

Rattus norvegicus [8] = experiment: AUC (infinity) in Sprague-Dawley rat at 2 mg/kg, po; type: ADME, organism-based, Plasma; set-up: time infinity, dose 2 mg/kg, route oral; details: in vivo
[9] = Apparent volume of distribution during terminal phase in Sprague-Dawley rat at 2 mg/kg, po; type: ADME, organism-based; set-up: dose 2 mg/kg, route oral; details: in vivo, read-out: Vz/F
[10] = AUC (all) in Sprague-Dawley rat at 2 mg/kg, po; type: ADME, organism-based; set-up: dose 2 mg/kg, route oral; details: plasma
[11] = AUC (all) in Sprague-Dawley rat at 1 mg/kg, iv; type: ADME, organism-based; set-up: dose 1 mg/kg, route intravenous; details: plasma
[12] = Terminal half life in Sprague-Dawley rat at 2 mg/kg, po; type: ADME, organism-based; set-up: dose 2 mg/kg, route oral; details: in vivo, read-out: beta t1/2 (converted)
[13] = Tmax in Sprague-Dawley rat at 2 mg/kg, po; type: ADME, organism-based; set-up: dose 2 mg/kg, route oral; details: in vivo
[14] = Ratio of drug level from brain to plasma in ICR mouse at 10 mg/kg, ip from 30 mins to 3 hrs by LC-MS/MS analysis; type: ADME, organism-based; set-up: dose 10 mg/kg, route intraperitoneal; details: read-out: BPR
Liver microsomes = experiment: Stability in human liver microsomes assessed as compound remaining at 1 uM after 0.5 hrs by BD Gentest assay; type: ADME, Microsome
[15] = Mean residence time ( 0 to t ) in Sprague-Dawley rat at 1 mg/kg, iv; type: ADME, organism-based; set-up: dose 1 mg/kg, route intravenous; details: in vivo
Rattus norvegicus [16] = experiment: Apparent volume of distribution during terminal phase in Sprague-Dawley rat at 1 mg/kg, iv; type: ADME, organism-based; set-up: dose 1 mg/kg, route intravenous; details: in vivo
[17] = Cmax in Sprague-Dawley rat at 2 mg/kg, po; type: ADME, organism-based; set-up: dose 2 mg/kg, route oral; details: in vivo
Rattus norvegicus [18] = experiment: Oral bioavailability in Sprague-Dawley rat at 2 mg/kg; type: ADME, organism-based; details: in vivo
[19] = Apparent oral clearance in Sprague-Dawley rat at 1 mg/kg, iv; type: ADME, organism-based; set-up: dose 1 mg/kg; details: in vivo
[20] = Mean residence time ( 0 to t ) in Sprague-Dawley rat at 2 mg/kg, po; type: ADME, organism-based; set-up: dose 2 mg/kg, route oral; details: in vivo
[21] = Terminal half life in Sprague-Dawley rat at 1 mg/kg, iv; type: ADME, organism-based; set-up: dose 1 mg/kg, route intravenous; details: in vivo, read-out: beta t1/2 (converted)
[22] = target: Voltage-gated inwardly rectifying potassium channel KCNH2 (Homo sapiens, UniProt Q12809); experiment: Inhibition of human ERG expressed in CHOK1 cells by patch clamp technique; type: cell-based, CHO-K1
[23] = Apparent oral clearance in Sprague-Dawley rat at 2 mg/kg, po; type: ADME, organism-based; set-up: dose 2 mg/kg, route oral; details: in vivo
Rattus norvegicus [24] = experiment: AUC (infinity) in Sprague-Dawley rat at 1 mg/kg, iv; type: ADME, organism-based, Plasma; set-up: time infinity, dose 1 mg/kg, route intravenous; details: in vivo
[25] = Cmax in Sprague-Dawley rat at 1 mg/kg, iv; type: ADME, organism-based; set-up: dose 1 mg/kg, route intravenous; details: in vivo
Mus musculus [26] = experiment: Antidepressant activity in po dosed ICR mouse assessed as reduction in immobility time dosed 0.5 hrs before forced swimming test; type: functional, organism-based
Procedure, shortened: (§2)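 ICR mice were tested in the Porsolt forced swimming test with a 30 min pretreatment. Doses were 2.5, 5.0 and 10.0 mg/kg IV or 10, 20 and 40 mg/kg PO. Read-out was immobility time, compared with vehicle. Venlafaxine was the positive control.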

Mus musculus [27] = experiment: Antidepressant activity in iv dosed ICR mouse assessed as reduction in immobility time dosed 0.5 hrs before forced swimming test; type: functional, organism-based
Procedure, shortened: as §2

T1 sequence (Q01959 whole entry): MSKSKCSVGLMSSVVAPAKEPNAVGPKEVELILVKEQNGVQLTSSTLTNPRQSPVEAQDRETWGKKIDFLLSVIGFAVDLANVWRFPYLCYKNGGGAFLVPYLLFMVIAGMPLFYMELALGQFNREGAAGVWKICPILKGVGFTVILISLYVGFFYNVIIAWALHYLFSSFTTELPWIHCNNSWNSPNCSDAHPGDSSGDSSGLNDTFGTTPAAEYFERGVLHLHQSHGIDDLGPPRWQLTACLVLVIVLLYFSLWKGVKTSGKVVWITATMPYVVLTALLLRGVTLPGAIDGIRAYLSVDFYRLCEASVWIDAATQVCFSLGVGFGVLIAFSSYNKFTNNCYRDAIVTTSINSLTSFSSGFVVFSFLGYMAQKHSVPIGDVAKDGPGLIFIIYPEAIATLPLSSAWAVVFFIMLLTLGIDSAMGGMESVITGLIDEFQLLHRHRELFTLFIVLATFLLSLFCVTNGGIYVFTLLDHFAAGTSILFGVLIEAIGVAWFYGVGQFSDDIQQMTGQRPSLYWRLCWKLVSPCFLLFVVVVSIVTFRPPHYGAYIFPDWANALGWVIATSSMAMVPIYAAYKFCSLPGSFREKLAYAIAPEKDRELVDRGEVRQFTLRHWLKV
T3 sequence (P23975 whole entry): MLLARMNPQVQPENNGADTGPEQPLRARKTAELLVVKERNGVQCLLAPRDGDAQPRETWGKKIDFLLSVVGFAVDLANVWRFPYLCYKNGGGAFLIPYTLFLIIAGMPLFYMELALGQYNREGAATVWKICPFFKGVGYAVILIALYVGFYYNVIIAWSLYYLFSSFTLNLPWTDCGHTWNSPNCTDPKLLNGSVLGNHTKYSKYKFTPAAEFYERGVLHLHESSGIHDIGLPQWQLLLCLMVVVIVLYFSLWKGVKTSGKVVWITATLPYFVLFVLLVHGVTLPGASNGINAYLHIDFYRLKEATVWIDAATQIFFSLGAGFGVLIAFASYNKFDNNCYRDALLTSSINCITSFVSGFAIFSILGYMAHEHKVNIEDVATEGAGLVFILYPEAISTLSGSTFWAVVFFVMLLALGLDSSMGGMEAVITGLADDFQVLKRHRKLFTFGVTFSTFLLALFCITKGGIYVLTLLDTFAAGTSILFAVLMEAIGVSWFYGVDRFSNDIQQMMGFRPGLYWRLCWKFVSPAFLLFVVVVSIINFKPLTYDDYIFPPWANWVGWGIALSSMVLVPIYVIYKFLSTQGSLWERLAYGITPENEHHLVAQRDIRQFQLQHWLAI
Sequence of CYP2D6 (P10635 whole entry): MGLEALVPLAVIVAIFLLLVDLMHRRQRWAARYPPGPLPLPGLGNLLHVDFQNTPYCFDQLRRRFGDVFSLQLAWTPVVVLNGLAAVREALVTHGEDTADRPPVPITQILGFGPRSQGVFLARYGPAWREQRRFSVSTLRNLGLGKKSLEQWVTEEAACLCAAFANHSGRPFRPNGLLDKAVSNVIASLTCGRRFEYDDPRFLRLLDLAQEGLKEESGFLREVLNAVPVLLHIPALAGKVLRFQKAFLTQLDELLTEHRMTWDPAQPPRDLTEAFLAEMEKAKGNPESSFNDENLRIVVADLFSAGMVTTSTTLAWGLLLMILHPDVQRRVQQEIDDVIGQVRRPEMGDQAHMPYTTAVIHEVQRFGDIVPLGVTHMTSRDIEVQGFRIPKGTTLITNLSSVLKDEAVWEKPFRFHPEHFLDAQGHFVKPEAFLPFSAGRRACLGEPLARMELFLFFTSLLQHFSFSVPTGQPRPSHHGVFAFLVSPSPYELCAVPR
Sequence of CYP3A4 (P08684 whole entry): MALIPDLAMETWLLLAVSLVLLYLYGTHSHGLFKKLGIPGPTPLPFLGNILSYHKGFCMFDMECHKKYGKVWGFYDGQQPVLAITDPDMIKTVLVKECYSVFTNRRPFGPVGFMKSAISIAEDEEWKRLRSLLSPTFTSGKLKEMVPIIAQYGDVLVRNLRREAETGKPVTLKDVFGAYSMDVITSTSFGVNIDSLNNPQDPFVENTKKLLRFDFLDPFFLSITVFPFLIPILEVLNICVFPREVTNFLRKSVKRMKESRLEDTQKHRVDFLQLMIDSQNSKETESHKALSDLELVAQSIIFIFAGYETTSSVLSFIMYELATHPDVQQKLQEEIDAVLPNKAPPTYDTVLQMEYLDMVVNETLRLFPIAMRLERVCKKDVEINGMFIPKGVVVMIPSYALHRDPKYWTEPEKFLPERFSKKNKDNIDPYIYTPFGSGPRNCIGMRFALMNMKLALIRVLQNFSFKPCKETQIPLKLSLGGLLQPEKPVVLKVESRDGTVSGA
Sequence of Voltage-gated inwardly rectifying potassium channel KCNH2 (Q12809 whole entry): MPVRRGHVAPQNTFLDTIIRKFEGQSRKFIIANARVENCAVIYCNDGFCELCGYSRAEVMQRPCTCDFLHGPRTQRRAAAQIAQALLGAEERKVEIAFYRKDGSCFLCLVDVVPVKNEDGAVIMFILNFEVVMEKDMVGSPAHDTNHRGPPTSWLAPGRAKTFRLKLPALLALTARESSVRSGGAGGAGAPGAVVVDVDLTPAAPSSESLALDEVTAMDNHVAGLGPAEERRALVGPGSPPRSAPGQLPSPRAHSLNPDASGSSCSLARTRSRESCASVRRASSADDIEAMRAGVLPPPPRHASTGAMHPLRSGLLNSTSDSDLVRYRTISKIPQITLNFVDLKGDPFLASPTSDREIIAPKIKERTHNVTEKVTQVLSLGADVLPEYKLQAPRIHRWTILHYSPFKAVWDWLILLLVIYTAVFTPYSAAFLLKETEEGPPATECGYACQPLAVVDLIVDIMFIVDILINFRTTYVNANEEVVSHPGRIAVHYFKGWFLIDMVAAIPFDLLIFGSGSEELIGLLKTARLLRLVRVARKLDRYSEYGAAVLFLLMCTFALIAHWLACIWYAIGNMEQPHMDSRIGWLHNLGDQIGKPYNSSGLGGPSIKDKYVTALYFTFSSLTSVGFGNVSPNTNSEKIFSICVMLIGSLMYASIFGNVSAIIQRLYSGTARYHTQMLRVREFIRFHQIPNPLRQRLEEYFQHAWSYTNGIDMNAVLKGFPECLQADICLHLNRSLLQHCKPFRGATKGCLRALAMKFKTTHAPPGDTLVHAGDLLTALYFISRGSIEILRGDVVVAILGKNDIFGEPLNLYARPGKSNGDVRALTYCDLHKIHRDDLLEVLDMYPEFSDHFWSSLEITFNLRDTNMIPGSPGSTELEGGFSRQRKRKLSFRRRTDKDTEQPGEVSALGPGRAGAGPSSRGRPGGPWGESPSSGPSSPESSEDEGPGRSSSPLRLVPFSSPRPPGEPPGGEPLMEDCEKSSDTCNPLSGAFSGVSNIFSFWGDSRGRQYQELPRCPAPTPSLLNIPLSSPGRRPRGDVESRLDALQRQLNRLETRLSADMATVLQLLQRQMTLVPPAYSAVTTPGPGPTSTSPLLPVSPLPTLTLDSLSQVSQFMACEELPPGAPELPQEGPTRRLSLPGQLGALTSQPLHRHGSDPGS

Clc1ccc(C(OCc2ccccc2)C2CNC2)cc1Cl (centres undefined)
inhibition [1]: 12%
inhibition [2]: 12%
inhibition [3]: 30%

Fc1ccc(C(OCCN2CCN(CCCc3ccccc3)CC2)c2ccc(F)cc2)cc1
inhibition [2]: 1.9%
inhibition [3]: -5.9%

COc1ccc(C(CN(C)C)C2(O)CCCCC2)cc1 (centres undefined)
Activity (Mus musculus [4]): Active

CCOC(c1ccc(Cl)c(Cl)c1)C1CNC1 (centres undefined)
inhibition [1]: 30%
inhibition [2]: 28%
inhibition [3]: 49%

Fc1cc(C(Oc2ccccc2F)C2CNC2)ccc1Cl (centres undefined)
inhibition [1]: 29%
inhibition [2]: 41%
inhibition [3]: 81%

CCOC(c1ccccc1)C1CNC1 (centres undefined)
inhibition [1]: 3%
inhibition [2]: 4%
inhibition [3]: 4.5%

CCCOC(c1ccc(Cl)c(Cl)c1)C1CNC1 (centres undefined)
inhibition [1]: 74%
inhibition [2]: 39%
IC50 [5]: 0.044 µM
IC50 [6]: 0.032 µM
inhibition [3]: 87%
IC50 [7]: 0.01 µM

c1ccc(COC(c2ccccc2)C2CNC2)cc1 (centres undefined)
inhibition [1]: 2%
inhibition [2]: 12%
inhibition [3]: 9.4%

Clc1ccc(C(OCc2ccccc2)C2CNC2)cc1 (centres undefined)
inhibition [1]: 5.7%
inhibition [2]: 12%
inhibition [3]: 16%

Clc1ccc(OC(c2ccc3ccccc3c2)C2CNC2)cc1Cl (centres undefined)
inhibition [1]: 68%
inhibition [2]: 28%
inhibition at 5 min, 10 µM (CYP2D6): 25%
inhibition at 5 min, 10 µM (CYP3A4): 41%
IC50 [5]: 0.035 µM
IC50 [6]: 0.054 µM
inhibition [3]: 79%
IC50 [7]: 0.016 µM

COC(c1ccccc1)C1CNC1 (centres undefined)
inhibition [1]: 2.2%
inhibition [2]: 3.3%
inhibition [3]: 1.5%

OC(c1ccccc1)C1CNC1 (centres undefined)
inhibition [1]: 3.9%
inhibition [2]: 1.7%
inhibition [3]: 0.2%

c1ccc(OC(c2ccccc2)C2CNC2)cc1 (centres undefined)
inhibition [1]: 9.3%
inhibition [2]: 25%
inhibition [3]: 18%

Clc1ccc(C(Oc2ccccc2)C2CNC2)cc1Cl (centres undefined)
inhibition [1]: 58%
inhibition [2]: 16%
inhibition [3]: 89%

CNCCC(Oc1ccccc1OC)c1ccccc1 (centres undefined)
inhibition [1]: 9.8%
inhibition [2]: 9.9%

COC(c1ccc(Cl)c(Cl)c1)C1CNC1 (centres undefined)
inhibition [1]: 22%
inhibition [2]: 16%
inhibition [3]: 47%

COC(c1ccc(Cl)cc1)C1CNC1 (centres undefined)
inhibition [1]: 2.6%
inhibition [2]: 3.9%
inhibition [3]: 7.7%

Fc1cc(C(Oc2ccccc2)C2CNC2)ccc1Cl (centres undefined)
inhibition [1]: 30%
inhibition [2]: 49%
IC50 [5]: 0.142 µM
IC50 [6]: 0.148 µM
inhibition [3]: 76%
IC50 [7]: 0.021 µM

OC(c1ccc(Cl)cc1)C1CNC1 (centres undefined)
inhibition [1]: 2.1%
inhibition [2]: 2%
inhibition [3]: 3.5%

Clc1ccc(C(Oc2ccccc2)C2CNC2)cc1 (centres undefined)
inhibition [1]: 36%
inhibition [2]: 22%
inhibition [3]: 68%

CCOC(c1ccc(Cl)cc1)C1CNC1 (centres undefined)
inhibition [1]: 7.3%
inhibition [2]: 4.6%
inhibition [3]: 10%

CCCOC(c1ccc2ccccc2c1)C1CNC1.Cl (centres undefined)
inhibition [1]: 48%
AUC (Rattus norvegicus [8]): 0.0494 µg·h/mL
inhibition [2]: 77%
Vd/F [9]: 249 L/kg
AUC [10]: 0.0239 µg·h/mL
IC50 [5]: 0.0068 µM
AUC [11]: 0.211 µg·h/mL
half-life [12]: 4.8 h
Tmax [13]: 1 h
Kp [14]: 0.86
IC50 [6]: 0.072 µM
inhibition [3]: 87%
Stability (Liver microsomes): Stable
MRT last [15]: 0.9 h
Vz/F (Rattus norvegicus [16]): 4.8 L/kg
Cmax [17]: 0.0073 µg/mL
F (Rattus norvegicus [18]): 5.7%
CL/F [19]: 4.7 L/h/kg
MRT last [20]: 2.2 h
half-life [21]: 0.7 h
IC50 [22]: 0.98 µM
CL/F [23]: 46.5 L/h/kg
AUC (Rattus norvegicus [24]): 0.2146 µg·h/mL
Cmax [25]: 0.198 µg/mL
IC50 [7]: 0.012 µM

Cl.c1ccc(OC(c2ccc3ccccc3c2)C2CNC2)cc1 (centres undefined)
Activity (Mus musculus [4]): Active
inhibition [1]: 64%
AUC (Rattus norvegicus [8]): 0.0417 µg·h/mL
inhibition [2]: 64%
inhibition at 5 min, 10 µM (CYP2D6): 16%
Vd/F [9]: 241 L/kg
inhibition at 5 min, 10 µM (CYP3A4): 12%
AUC [10]: 0.0179 µg·h/mL
IC50 [5]: 0.0083 µM
AUC [11]: 0.153 µg·h/mL
half-life [12]: 3.3 h
Tmax [13]: 1.3 h
Kp [14]: 2.7
IC50 [6]: 0.035 µM
inhibition [3]: 90%
Stability (Liver microsomes): Stable
Activity (Mus musculus [26]): Dose-dependent effect
MRT last [15]: 1.73 h
Activity (Mus musculus [27]): Dose-dependent effect
Vz/F (Rattus norvegicus [16]): 13.1 L/kg
Cmax [17]: 0.0056 µg/mL
F (Rattus norvegicus [18]): 5.8%
CL/F [19]: 6.4 L/h/kg
MRT last [20]: 2 h
half-life [21]: 1.4 h
CL/F [23]: 48.7 L/h/kg
AUC (Rattus norvegicus [24]): 0.1597 µg·h/mL
Cmax [25]: 0.112 µg/mL
IC50 [7]: 0.0031 µM
